Experimental data published in the EternaBench riboswitch data.

System: MS2 coat protein
Assay: apparent Kd, MS2 coat protein; higher = weaker binding; RNA-MaP array; FMN 200 µM where present
Procedure, shortened: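 Stalled E. coli RNA polymerase transcribed the designs on Illumina sequencing-chip clusters. SNAP-549-labelled MS2 coat protein was titrated from 0.7 or 1.5 nM, doubling to 3 µM, without and then with constant ligand, in 100 mM Tris-HCl pH 7.5, 80 mM KCl, 4 mM MgCl2, BSA, DTT, yeast tRNA and Tween-20. Per-cluster binding curves were fitted to green signal normalised to red-channel RNA signal and control-cluster median Fmax. The apparent Kd is the median of the filtered fits.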

[1] = designed as: ON switch for flavin mononucleotide, no ligand
[2] = ligand present: flavin mononucleotide, designed as: ON switch for flavin mononucleotide
[3] = designed as: OFF switch for flavin mononucleotide, no ligand
[4] = ligand present: flavin mononucleotide, designed as: OFF switch for flavin mononucleotide

## GUAGCAUACCGAGGAUAUCUAUAUAAUAAACAAACAUGAGGAUCACCCAUGUGGCGAAAGCCAAGGGAGAAGGCGGAAUGCUAC
[1]
  apparent Kd: 35.6 nM
[2]
  apparent Kd: 22.1 nM

## GUAGCAUACCGAGGAUAUUCAGAUAAUAAAUAAACAUGAGGAUCACCCAUGUGGCGAAAGCCUAGGGAGAAGGCGGAAUGCUAC
[1]
  apparent Kd: 77 nM
[2]
  apparent Kd: 20.6 nM

## GUAGCAUACCGAGGAUAUUCAUACAAUAAAUAGACAUGAGGAUCACCCAUGUGGCGAAAGCCUUGGGAGAAGGCGGAAUGCUAC
[1]
  apparent Kd: 451 nM
[2]
  apparent Kd: 37.6 nM

## GUAGCAUACCGAGGAUAUUCAUACCGGAAACGGACAUGAGGAUCACCCAUGUUACGAAAGUAUUGGGAGAAGGCGGAAUGCUAC
[1]
  apparent Kd: 135 nM
[2]
  apparent Kd: 22.6 nM

## GUAGCAUACCGAGGAUAUUCAUACCGGAAACGGACAUGAGGAUCACCCAUGUUUAGAAAUAAUUGGGAGAAGGCGGAAUGCUAC
[1]
  apparent Kd: 232 nM
[2]
  apparent Kd: 44.7 nM

## GUAGCAUACCGAGGAUAUUCAUAUUACAUGAGGAUCACCCAUGUUAUAGGUCGAUUACGACCUUGGGAGAAGGCGGAAUGCUAC
[1]
  apparent Kd: 30.9 nM
[2]
  apparent Kd: 13.2 nM

## GUAGCAUACCGAGGAUAUUCAUGGAAUAAAUAAACAUGAGGAUCACCCAUGUGGCGAAAGCCUAGGGAGAAGGCGGAAUGCUAC
[1]
  apparent Kd: 269 nM
[2]
  apparent Kd: 446 nM

## GUAGCAUACGGAGGAUAUUCAUUAAAACAUGAGGAUCACCCAUGUAAAUUGGGAGAAGGCCGUAUGCUACAAGAGCGAAAGCUC
[1]
  apparent Kd: 18.3 nM
[2]
  apparent Kd: 5.48 nM

## GUAGCAUGCCAAGGAUAUUCAUAUAGUAGGCAAACAUGAGGAUCACCCAUGUAAUGAGAGCAGUGGGAGAAGGUGGGAUGCUAC
[1]
  apparent Kd: 51.5 nM
[2]
  apparent Kd: 31.9 nM

## GUAGCAUUCUGAGGAUAUGGGUUCCGGAAACGGACAUGAGGAUCACCCAUGUGGCGAAAGCCAUACUAGAAGGCAGUAUGCUAC
[1]
  apparent Kd: 77.9 nM
[2]
  apparent Kd: 7.46 nM

## GUAGCGUAUGUAGGAUAUCGGUCAGUUUCUGAUCGAGAAGGACAUGAGGAUCACCCAUGUAAAUUACCGACUUUGUCGGGCUGC
[3]
  apparent Kd: 8.06 nM
[4]
  apparent Kd: 12.4 nM

## GUAGCUACUAUUAUACAUGAGGAUCACCCAUGUUACAUGUGUAAGGAUAUUGAAGUUAUUAUUAUCAAGAAGGUACUAUGCUAC
[1]
  apparent Kd: 16.2 nM
[2]
  apparent Kd: 9.54 nM

## GUAGCUAGUACAGGAUAUUAGUGUGUGUAAUAUUGAGAAGGGUACAUGAGGAUCACCCAUGUGAUCAAUCACUGUUAAGGUUGC
[3]
  apparent Kd: 80.4 nM
[4]
  apparent Kd: 64 nM

## GUAGCUAUCGGAGGAUAUUCAUAAAACAUGAGGAUCACCCAUGUUAAAUUGGGAGAAGGCCGAUAGCUACAAGAGCGAAAGCUC
[1]
  apparent Kd: 5.85 nM
[2]
  apparent Kd: 4.76 nM

## GUAGCUAUCGGAGGAUAUUCAUACGGGAAACGGACAUGAGGAUCACCCAUGUGGCGAAAGCCUUGGGAGAAGGCCGAUAGCUAC
[1]
  apparent Kd: 37.4 nM
[2]
  apparent Kd: 8.89 nM

## GUAGCUAUCGGAGGAUAUUCAUAGCCGAAAGGCACAUGAGGAUCACCCAUGUGGCGAAAGCCUUGGGAGAAGGCCGAUAGCUAC
[1]
  apparent Kd: 270 nM
[2]
  apparent Kd: 18.7 nM

## GUAGUACAUGAGGAUCACCCAUGUGUGGGCGCAUGAGGAUAUGUCCGUACCUGGCGUACGAUAGAAGGCAUGGUGC
[1]
  apparent Kd: 52.8 nM
[2]
  apparent Kd: 29.3 nM

## GUAGUUAGUAGAGGAUAUUAAUAUGUGUAAUAUUGAGAAGGUUACAUGAGGAUCACCCAUGUGAUCAAUCACUGUUAAGGUUGC
[3]
  apparent Kd: 6.97 nM
[4]
  apparent Kd: 7.06 nM

## GUAUAUAUAUAAGGAUAUAAGUCUAGGACAUGAGGAUCACCCAUGUGUGUCUUAGAAGGUAUAUAUGUAAUACUGUUACAGUAA
[1]
  apparent Kd: 64.8 nM
[2]
  apparent Kd: 14.2 nM

## GUAUCAUACCAAGGAUAUUUAGGACUUGUGUAGACAUGAGGAUCACCCAUGUGGCGUUAGUCACGGGAGAAGGUGGUAUGAUAC
[1]
  apparent Kd: 78.5 nM
[2]
  apparent Kd: 18.8 nM

## GUAUCGUGAGGAUAUCAUGAUUGACUUAAUUUAUGUCAGCGUGAGAAGGCACAUGAGGAUCACCCAUGUGAUUA
[3]
  apparent Kd: 22.8 nM
[4]
  apparent Kd: 54.8 nM

## GUAUCGUGAGGAUAUCUAGACUGACUUAGUACAUGUCAGCUGGAGAAGGCACAUGAGGAUCACCCAUGUGAUUA
[3]
  apparent Kd: 22.6 nM
[4]
  apparent Kd: 73.8 nM

## GUAUCUCACUGAGGAUAUUUACGAUUAGUGUAGACAUGAGGAUCACCCAUGUGGCGUUAGUCACGGGAGAAGGCAGUGCGAUAC
[1]
  apparent Kd: 114 nM
[2]
  apparent Kd: 20 nM

## GUAUCUUACCAAGGAUAUUUACGAUUAGUGUAGACAUGAGGAUCACCCAUGUGGCCUUAGUCACGGGAGAAGGUGGUUUGAUAC
[1]
  apparent Kd: 317 nM
[2]
  apparent Kd: 73.7 nM

## GUAUGACAAAGUCAUACCGCUCUGACAUGAGGAUCACCCAUGUAGGAUAUAUUAAUCAAAGAUUAAUAGAAGGACAUGUUUCUU
[3]
  apparent Kd: 35.3 nM
[4]
  apparent Kd: 79.3 nM

## GUAUUUAGAUAAGGAUAUAAGUCUAUGACAUGAGGAUCACCCAUGUGUGUCUUAGAAGGUAUUUGGGUAAUAUUGUUACAGUAA
[2]
  apparent Kd: 16.2 nM

## GUCAAGUGAGGAUAUGAUUGUACAACAGACUAGCAUCUGCAUCAGAAGGCACAUGAGGAUCACCCAUGUUUGUC
[3]
  apparent Kd: 17.5 nM
[4]
  apparent Kd: 17.7 nM

## GUCAGCUCAUGAGGAUAUACAACACUGCUUCGGCAGUGUAUUAAGAUCACAUGAGGAUCACCCAUGUAGAAGGCACGAGCUGAU
[3]
  apparent Kd: 12.9 nM
[4]
  apparent Kd: 258 nM

## GUCAGCUCGUGAGGAUAUACAACACCGCUUCGGCAGUGUAUUAAGAUCACAUGAGGAUCACCCAUGUAGAAGGCACGAGCUGAU
[3]
  apparent Kd: 12.9 nM
[4]
  apparent Kd: 255 nM

## GUCAGCUCGUGAGGAUAUACAACACUGCUUCGGCAGUGCAUUAAGAUCACAUGAGGAUCACCCAUGUAGAAGGCACGAGCUGAU
[3]
  apparent Kd: 15 nM
[4]
  apparent Kd: 313 nM

## GUCAGCUCGUGAGGAUAUACAACACUGCUUCGGCAGUGUAUUAAGAUCACAUGAGGAUCACCCAUGUAGAAGGCACGAGCUAAU
[3]
  apparent Kd: 15.9 nM
[4]
  apparent Kd: 267 nM

## GUCAGCUCGUGAGGAUAUACAACACUGCUUCGGCAGUGUAUUAAGAUCACAUGAGGAUCACCCAUGUAGAAGGCACGAGCUGAG
[3]
  apparent Kd: 13 nM
[4]
  apparent Kd: 200 nM

## GUCAGCUCGUGAGGAUAUACAACACUGCUUCGGCAGUGUAUUAAGAUCACAUGAGGAUCACCCAUGUAGAAGGCACGCGCUGAU
[3]
  apparent Kd: 12.9 nM
[4]
  apparent Kd: 292 nM

## GUCAGCUCGUGAGGAUAUACAACACUGCUUCGGCAGUGUAUUAAUAUCACAUGAGGAUCACCCAUGUAGAAGGCACGAGCUGAU
[3]
  apparent Kd: 5.07 nM
[4]
  apparent Kd: 5.81 nM

## GUCAGCUCGUGAGGAUAUACAACACUGCUUUGGCAGUGUAUUAAGAUCACAUGAGGAUCACCCAUGUAGAAGGCACGAGCUGAU
[3]
  apparent Kd: 13.2 nM
[4]
  apparent Kd: 228 nM

## GUCAGCUCGUGAGGAUAUACAACACUUCUUCGGCAGUGUAUUAAGAUCACAUGAGGAUCACCCAUGUAGAAGGCACGAGCUGAU
[3]
  apparent Kd: 14.1 nM
[4]
  apparent Kd: 231 nM

## GUCAGCUCGUGAGGAUAUACAAUACUGCUUCGGCAGUGUAUUAAGAUCACAUGAGGAUCACCCAUGUAGAAGGCACGAGCUGAU
[3]
  apparent Kd: 7.88 nM
[4]
  apparent Kd: 60.4 nM

## GUCAGCUCGUGAGGAUAUACAUCACUGCUUCGGCAGUGUAUUAAGAUCACAUGAGGAUCACCCAUGUAGAAGGCACGAGCUGAU
[3]
  apparent Kd: 42.5 nM
[4]
  apparent Kd: 620 nM

## GUCAGCUCGUGAGGAUAUACAUGAUAGAUCGAUUAAUUAAUUAAUUUAACAUGAGGAUCACCCAUGUAGAAGGCACGAGCUGAU
[3]
  apparent Kd: 57.2 nM
[4]
  apparent Kd: 46.6 nM

## GUCAGCUCGUGAGGAUAUACAUGUGCUGGAUACAGCACUAUUAAAUUCACAUGAGGAUCACCCAUGUAGAAGGCACGAGCUGAU
[3]
  apparent Kd: 15.6 nM
[4]
  apparent Kd: 17.8 nM

## GUCAGCUCGUGAGGAUAUAUAUUAACAUGAGGAUCACCCAUGUAAGAUCAGCUUCGGCAGUUAAUAUAGAAGGCACGAGCUGAC
[3]
  apparent Kd: 168 nM
[4]
  apparent Kd: 188 nM

## GUCAUCACAUGAGGAUAUGCUCGGGUUUCCCGAGCAGAAGGCAUGGCAUACAUGAGGAUCACCCAUGUUGACAUUAAGAUUGUA
[1]
  apparent Kd: 10.3 nM
[2]
  apparent Kd: 6.73 nM

## GUCAUCGCAUGAGGAUAUGCUCGGGUUUCCCGAGCAGAAGGCAUGUCAUAAGACAUGAGGAUCACCCAUGUAGUUAAGAUUGUA
[1]
  apparent Kd: 192 nM
[2]
  apparent Kd: 12.5 nM

## GUCAUGUUAGGAUAUCAAACAUGUGACUUCGGUCACUGUCCUGAGAAGGAACAUGAGGAUCACCCAUGUUGGAC
[3]
  apparent Kd: 17.8 nM
[4]
  apparent Kd: 47.4 nM

## GUCCUCUCUGAGGAUAUUAUCUGGUUCGAUUGAUAAGAAGGCAGUACAUGAGGAUCACCCAUGUGGGUCGUCUG
[3]
  apparent Kd: 31 nM
[4]
  apparent Kd: 83.7 nM

## GUCCUUUCUGAGGAUAUUAUCUUUUUCGAUUGAUAAGAAGGCAGUACAUGAGGAUCACCCAUGUGGGUUGUCUG
[3]
  apparent Kd: 31 nM
[4]
  apparent Kd: 131 nM

## GUCGGAAACGACAAGUAGCAAUCGGAGGAUAUUCAUGGAAACAUGAGGAUCACCCAUGUAAAUUGGGAGAAGGCCGAUUGCUAC
[1]
  apparent Kd: 1220 nM
[2]
  apparent Kd: 93.6 nM

## GUCGGAAACGACAAGUAGCAAUCGGAGGAUAUUCAUUAAAACAUGAGGAUCACCCAUGUAAAUUGGGAGAAGGCCGAUUGCUAC
[1]
  apparent Kd: 17.8 nM
[2]
  apparent Kd: 5.31 nM

## GUCGGGUGGGUAGGAUAUGGCUAUGUCUCAUUGCUAGAAGGACCAACUGCUACAUGAGGAUCACCCAUGUCGUAGUGCACCCGG
[1]
  apparent Kd: 149 nM
[2]
  apparent Kd: 27.5 nM

## GUCGUGUGAGGAUAUGGAUAGAAGAAGUGAAAGUAAGCGACCUAGAAGGCACAUGAGGAUCACCCAUGUAUGUG
[3]
  apparent Kd: 45.3 nM
[4]
  apparent Kd: 75.6 nM

## GUCGUGUUAGGAUAUGGCAACGGCUAGGAAACUAGUUGUUGUUAGAAGGAACAUGAGGAUCACCCAUGUAUGAC
[3]
  apparent Kd: 34.3 nM
[4]
  apparent Kd: 84.3 nM

## GUCGUUUAUGUAGGAUAUGCGAGGCGAGCCUAAGCAGAAGGACAUGAGGAUCACCCAUGUAUUGCGGUCUGCGUUCAGAUCGCU
[3]
  apparent Kd: 45 nM
[4]
  apparent Kd: 174 nM

## GUCUCGUGAGGAUAUGACGCUACUUUUUUGUUUUAGUAGAGUCAGAAGGCACAUGAGGAUCACCCAUGUGAUUC
[3]
  apparent Kd: 78.6 nM
[4]
  apparent Kd: 48.7 nM

## GUCUGAUUGUAGAAGGUACUUAAUACUCAUGUAACAUGAGGAUCACCCAUGUAUCAACAAUAUUGUAAGGAUAUACAAAUCUCA
[2]
  apparent Kd: 222 nM

## GUGACUUAUAGAGGAUAUUGACAUGAGGAUCACCCAUGUAUUUGGUAGUGUUCAAUGAAUUCUUGCGAGAAGGCUAUAAGACAC
[3]
  apparent Kd: 221 nM
[4]
  apparent Kd: 261 nM
